# Laboratory results taken from ChEMBL document CHEMBL1240480, “Design, synthesis and biological evaluation of L-dopa amide derivatives as potential prodrugs for the treatment of Parkinson's disease” (Eur J Med Chem, 2010).
# How the values were obtained:
# Rattus norvegicus [1] = assay: Antiparkinsonian activity in 6-hydroxydopamine lesioned Wistar rat assessed as area under curve measured as number of rotation per 10 mins at 16.53 mg/kg, ip; type: functional; settings: route intraperitoneal
# In short: (§1)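 Male Wistar rats were given desipramine (25 mg/kg ip) and then a unilateral 6-OHDA injection (8 µg free base) into the left medial forebrain bundle. Lesions were confirmed ≥2 weeks later by apomorphine (0.5 mg/kg sc), accepting rats with >6 turns/min. Rats (n=4–8) received benserazide 10 mg/kg and 30 min basal recording, then drug at 63.4 µmol/kg ip or po in saline. Contraversive rotations were counted per 10 min over 240 min. AUC was calculated and expressed as % of the L-dopa effect.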
# Rattus norvegicus [2] = assay: Antiparkinsonian activity in 6-hydroxydopamine lesioned Wistar rat assessed as area under curve measured as number of rotation per 10 mins at 16.53 mg/kg, po; type: functional; in short: as §1
# Rattus norvegicus [3] = assay: Antiparkinsonian activity in 6-hydroxydopamine lesioned Wistar rat assessed as duration of rotation per 10 mins at 16.53 mg/kg, ip; type: functional; settings: route intraperitoneal
# In short: (§2)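 The 6-OHDA-lesioned male Wistar rats were apomorphine-screened (>6 turns/min) and given benserazide 10 mg/kg, then a saline-vehicle dose of 63.4 µmol/kg ip or po (n=4–8). Rotations were counted per 10 min for 4 h. Duration of activity was the time turning >10 turns per 10 min, expressed as % of the L-dopa effect.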
# Rattus norvegicus [4] = assay: Antiparkinsonian activity in 6-hydroxydopamine lesioned Wistar rat assessed as number of rotation per 10 mins at 16.53 mg/kg, po; type: functional
# In short: (§3)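 Rotometer assay in unilaterally 6-OHDA-lesioned male Wistar rats (apomorphine-confirmed, >6 turns/min). Benserazide 10 mg/kg was given, followed by compound at 63.4 µmol/kg ip or po in saline (n=4–8 per treatment). Rotations were recorded per 10 min for 240 min. Peak (maximum) rotations per 10 min were taken and expressed relative to L-dopa.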
# Rattus norvegicus [5] = assay: Antiparkinsonian activity in 6-hydroxydopamine lesioned Wistar rat assessed as duration of rotation per 10 mins at 16.53 mg/kg, po; type: functional; in short: as §2
# Rattus norvegicus [6] = assay: Antiparkinsonian activity in 6-hydroxydopamine lesioned Wistar rat assessed as number of rotation per 10 mins at 16.53 mg/kg, ip; type: functional; settings: route intraperitoneal; in short: as §3
# Rattus norvegicus [7] = assay: Antiparkinsonian activity in 6-hydroxydopamine lesioned Wistar rat assessed as duration of rotation per 10 mins at 14.74 mg/kg, ip; type: functional; settings: route intraperitoneal; in short: as §2
# Rattus norvegicus [8] = assay: Antiparkinsonian activity in 6-hydroxydopamine lesioned Wistar rat assessed as duration of rotation per 10 mins at 14.74 mg/kg, po; type: functional; in short: as §2
# Rattus norvegicus [9] = assay: Cmax in Wistar rat at 14.8 mg/kg, po assessed as L-dopa level; type: ADME, organism-based; parameters: dose 14.8 mg/kg, route oral; settings: in vivo
# In short: (§4)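 Naïve male Wistar rats (250–500 g), fasted overnight, dosed orally in 0.9% saline with benserazide (10 mg/kg) at dose equivalent to 12.5 mg/kg L-dopa. Heparinised tail-vein blood at various times; plasma extracted with 20% TFA in 10 mM metabisulphite with warfarin internal standard; L-dopa quantified by LC-MS/MS (positive ESI) against plasma standard curve 0.39–50 µM.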
# Rattus norvegicus [10] = assay: Apparent half life in Wistar rat at 14.8 mg/kg, po assessed as L-dopa level; type: ADME, organism-based; parameters: dose 14.8 mg/kg, route oral; settings: in vivo; in short: as §4
# Rattus norvegicus [11] = assay: Antiparkinsonian activity in 6-hydroxydopamine lesioned Wistar rat assessed as area under curve measured as number of rotation per 10 mins at 14.74 mg/kg, po; type: functional; in short: as §1
# Rattus norvegicus [12] = assay: AUC (0 to 4 hrs) in Wistar rat at 14.8 mg/kg, po assessed as L-dopa level; type: ADME, organism-based, Plasma; parameters: time < 4 hr, dose 14.8 mg/kg, route oral; settings: in vivo
# In short: (§5)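 Naïve male Wistar rats (250–500 g), fasted overnight, dosed with compound in 0.9% saline together with benserazide (10 mg/kg), at a dose molar-equivalent to 12.5 mg/kg L-dopa. Heparinised tail-vein blood was sampled at intervals and the plasma stored at −80 °C. L-dopa was extracted with 20% TFA/10 mM metabisulphite plus warfarin internal standard and quantified by LC-MS/MS (positive ESI) against plasma standard curves.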
# Rattus norvegicus [13] = assay: Antiparkinsonian activity in 6-hydroxydopamine lesioned Wistar rat assessed as area under curve measured as number of rotation per 10 mins at 14.74 mg/kg, ip; type: functional; settings: route intraperitoneal; in short: as §1
# Rattus norvegicus [14] = assay: Antiparkinsonian activity in 6-hydroxydopamine lesioned Wistar rat assessed as number of rotation per 10 mins at 14.74 mg/kg, po; type: functional; in short: as §3
# Rattus norvegicus [15] = assay: Antiparkinsonian activity in 6-hydroxydopamine lesioned Wistar rat assessed as number of rotation per 10 mins at 14.74 mg/kg, ip; type: functional; settings: route intraperitoneal; in short: as §3
# Rattus norvegicus [16] = assay: Antiparkinsonian activity in 6-hydroxydopamine lesioned Wistar rat assessed as area under curve measured as number of rotation per 10 mins at 15.64 mg/kg, ip; type: functional; settings: route intraperitoneal; in short: as §1
# Rattus norvegicus [17] = assay: Antiparkinsonian activity in 6-hydroxydopamine lesioned Wistar rat assessed as duration of rotation per 10 mins at 15.64 mg/kg, po; type: functional; in short: as §2
# Rattus norvegicus [18] = assay: Antiparkinsonian activity in 6-hydroxydopamine lesioned Wistar rat assessed as number of rotation per 10 mins at 15.64 mg/kg, po; type: functional; in short: as §3
# Rattus norvegicus [19] = assay: Antiparkinsonian activity in 6-hydroxydopamine lesioned Wistar rat assessed as number of rotation per 10 mins at 15.64 mg/kg, ip; type: functional; settings: route intraperitoneal; in short: as §3
# Rattus norvegicus [20] = assay: Antiparkinsonian activity in 6-hydroxydopamine lesioned Wistar rat assessed as area under curve measured as number of rotation per 10 mins at 15.64 mg/kg, po; type: functional; in short: as §1
# Rattus norvegicus [21] = assay: Antiparkinsonian activity in 6-hydroxydopamine lesioned Wistar rat assessed as duration of rotation per 10 mins at 15.64 mg/kg, ip; type: functional; settings: route intraperitoneal; in short: as §2
# Rattus norvegicus [22] = assay: AUC (0 to 4 hrs) in Wistar rat at 42.5 mg/kg, po assessed as L-dopa level; type: ADME, organism-based, Plasma; parameters: time < 4 hr, dose 42.5 mg/kg, route oral; settings: in vivo; in short: as §5
# Rattus norvegicus [23] = assay: Cmax in Wistar rat at 42.5 mg/kg, po assessed as L-dopa level; type: ADME, organism-based; parameters: dose 42.5 mg/kg, route oral; settings: in vivo; in short: as §4
# Rattus norvegicus [24] = assay: Apparent half life in Wistar rat at 42.5 mg/kg, po assessed as L-dopa level; type: ADME, organism-based; parameters: dose 42.5 mg/kg, route oral; settings: in vivo; in short: as §4
# Rattus norvegicus [25] = assay: Antiparkinsonian activity in 6-hydroxydopamine lesioned Wistar rat assessed as area under curve measured as number of rotation per 10 mins at 21.35 mg/kg, ip; type: functional; settings: route intraperitoneal; in short: as §1
# Rattus norvegicus [26] = assay: Antiparkinsonian activity in 6-hydroxydopamine lesioned Wistar rat assessed as area under curve measured as number of rotation per 10 mins at 21.35 mg/kg, po; type: functional; in short: as §1
# Rattus norvegicus [27] = assay: Antiparkinsonian activity in 6-hydroxydopamine lesioned Wistar rat assessed as duration of rotation per 10 mins at 21.35 mg/kg, ip; type: functional; settings: route intraperitoneal; in short: as §2
# Rattus norvegicus [28] = assay: Antiparkinsonian activity in 6-hydroxydopamine lesioned Wistar rat assessed as duration of rotation per 10 mins at 21.35 mg/kg, po; type: functional; in short: as §2
# Rattus norvegicus [29] = assay: Antiparkinsonian activity in 6-hydroxydopamine lesioned Wistar rat assessed as number of rotation per 10 mins at 21.35 mg/kg, po; type: functional
# Rattus norvegicus [30] = assay: Antiparkinsonian activity in 6-hydroxydopamine lesioned Wistar rat assessed as number of rotation per 10 mins at 21.35 mg/kg, ip; type: functional; settings: route intraperitoneal
# Rattus norvegicus [31] = assay: Antiparkinsonian activity in 6-hydroxydopamine lesioned Wistar rat assessed as duration of rotation per 10 mins at 20.1 mg/kg, ip; type: functional; settings: route intraperitoneal; in short: as §2
# Rattus norvegicus [32] = assay: Apparent half life in Wistar rat at 20.1 mg/kg, po assessed as L-dopa level; type: ADME, organism-based; parameters: dose 20.1 mg/kg, route oral; settings: in vivo; in short: as §4
# Rattus norvegicus [33] = assay: AUC (0 to 4 hrs) in Wistar rat at 20.1 mg/kg, po assessed as L-dopa level; type: ADME, organism-based, Plasma; parameters: time < 4 hr, dose 20.1 mg/kg, route oral; settings: in vivo; in short: as §5
# Rattus norvegicus [34] = assay: Antiparkinsonian activity in 6-hydroxydopamine lesioned Wistar rat assessed as number of rotation per 10 mins at 20.1 mg/kg, po; type: functional; in short: as §3
# Rattus norvegicus [35] = assay: Cmax in Wistar rat at 20.1 mg/kg, po assessed as L-dopa level; type: ADME, organism-based; parameters: dose 20.1 mg/kg, route oral; settings: in vivo; in short: as §4
# Rattus norvegicus [36] = assay: Antiparkinsonian activity in 6-hydroxydopamine lesioned Wistar rat assessed as duration of rotation per 10 mins at 20.1 mg/kg, po; type: functional; in short: as §2
# Rattus norvegicus [37] = assay: Antiparkinsonian activity in 6-hydroxydopamine lesioned Wistar rat assessed as area under curve measured as number of rotation per 10 mins at 20.1 mg/kg, ip; type: functional; settings: route intraperitoneal; in short: as §1
# Rattus norvegicus [38] = assay: Antiparkinsonian activity in 6-hydroxydopamine lesioned Wistar rat assessed as number of rotation per 10 mins at 20.1 mg/kg, ip; type: functional; settings: route intraperitoneal; in short: as §3
# Rattus norvegicus [39] = assay: Antiparkinsonian activity in 6-hydroxydopamine lesioned Wistar rat assessed as area under curve measured as number of rotation per 10 mins at 20.1 mg/kg, po; type: functional; in short: as §1
compound,measurement,setting,value
CCNC(=O)[C@@H](N)Cc1ccc(O)c(O)c1.Cl,Activity,Rattus norvegicus [1],117
same,Activity,Rattus norvegicus [2],324
same,Time,Rattus norvegicus [3],18 min
same,Activity,Rattus norvegicus [4],39
same,Time,Rattus norvegicus [5],39 min
same,Activity,Rattus norvegicus [6],40
Cl.NC(=O)[C@@H](N)Cc1ccc(O)c(O)c1,Time,Rattus norvegicus [7],155 min
same,Time,Rattus norvegicus [8],103 min
same,Cmax,Rattus norvegicus [9],2203 ng/mL
same,t1/2,Rattus norvegicus [10],52 min
same,Activity,Rattus norvegicus [11],612
same,AUC,Rattus norvegicus [12],256 µg·min/mL
same,Activity,Rattus norvegicus [13],1186
same,Activity,Rattus norvegicus [14],105
same,Activity,Rattus norvegicus [15],144
CNC(=O)[C@@H](N)Cc1ccc(O)c(O)c1.Cl,Activity,Rattus norvegicus [16],16
same,Time,Rattus norvegicus [17],10 min
same,Activity,Rattus norvegicus [18],5
same,Activity,Rattus norvegicus [19],2
same,Activity,Rattus norvegicus [20],29
same,Time,Rattus norvegicus [21],0 min
CC(C)(C)C(=O)Oc1ccc(C[C@H](N)C(N)=O)cc1OC(=O)C(C)(C)C.Cl,AUC,Rattus norvegicus [22],44 µg·min/mL
same,Cmax,Rattus norvegicus [23],415 ng/mL
same,t1/2,Rattus norvegicus [24],51 min
Cl.N[C@@H](Cc1ccc(O)c(O)c1)C(=O)NCCc1ccccc1,Activity,Rattus norvegicus [25],825
same,Activity,Rattus norvegicus [26],94
same,Time,Rattus norvegicus [27],124 min
same,Time,Rattus norvegicus [28],30 min
same,Activity,Rattus norvegicus [29],17
same,Activity,Rattus norvegicus [30],124
CC(=O)Oc1ccc(C[C@H](N)C(N)=O)cc1OC(C)=O.Cl,Time,Rattus norvegicus [31],140 min
same,t1/2,Rattus norvegicus [32],97 min
same,AUC,Rattus norvegicus [33],245 µg·min/mL
same,Activity,Rattus norvegicus [34],107
same,Cmax,Rattus norvegicus [35],1746 ng/mL
same,Time,Rattus norvegicus [36],147 min
same,Activity,Rattus norvegicus [37],838
same,Activity,Rattus norvegicus [38],69
same,Activity,Rattus norvegicus [39],1085
